Active and inactive are the calls of the source. No cut-off for these calls is given here.
Legend:
Format in all cases: functional, cell-based
HepG2 [1] = experiment: Cytotoxicity against human HepG2 cells by MTS colorimetric assay
In short: (§1)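 Cells grown in DMEM with 10% fetal calf serum and seeded 24 h before treatment. Viability read by MTS colorimetric assay after 72 h compound exposure. IC50 taken as mean concentration giving 50% growth inhibition from replicate values.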

DLD-1 [2] = experiment: Cytotoxicity against human DLD1 cells by MTS colorimetric assay; in short: as §1
[3] = (§2) Cytotoxicity against human HA59T cells by MTS colorimetric assay; in short: as §1
AGS [4] = experiment: Cytotoxicity against human AGS cells by MTS colorimetric assay; in short: as §1
HA59T [5] = experiment: as §2; in short: as §1
AGS [6] = experiment: Cytotoxicity against human AGS cells upto 30 uM by MTS colorimetric assay
In short: (§3)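 Cells grown in DMEM with 10% fetal calf serum, seeded and cultured 24 h, then exposed to test compounds for 72 h. Viability read by MTS colorimetric assay.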

DLD-1 [7] = experiment: Cytotoxicity against human DLD1 cells upto 30 by MTS colorimetric assay; in short: as §3
HA59T [8] = experiment: Cytotoxicity against human HA59T cells upto 30 by MTS colorimetric assay; in short: as §3
HepG2 [9] = experiment: Cytotoxicity against human HepG2 cells upto 30 by MTS colorimetric assay; in short: as §3

Row | Structure (SMILES) | IC50 (HepG2 [1]) [µM] | IC50 (DLD-1 [2]) [µM] | IC50 [3] [µM] | IC50 (AGS [4]) [µM] | Activity (AGS [6]) | Activity (DLD-1 [7]) | Activity (HA59T [8]) | Activity (HepG2 [9]) | further results
1 | COc1ccc2c(c1O)-c1nccc(C)c1C2=O | > 30 | > 30 | 21.7 | > 30 | – | – | – | – | –
2 | c1ccc2c(c1)C[C@H]1NCCc3cc4c(c-2c31)OCO4 [ANONAINE] | 20.8 | 28.9 | 16.4 | 8.6 | – | – | – | – | –
3 | C[C@@H]1CC[C@@]2(O)[C@H](CC[C@H](O)C2(C)C)[C@@]1(C)CCC1=CC(=O)O[C@@H]1O | – | – | – | – | – | – | – | – | Activity (HepG2 [1]): inactive; Activity (DLD-1 [2]): inactive; Activity (HA59T [5]): inactive; Activity (AGS [4]): inactive
4 | COc1cc2c(cc1O)[C@@H]1Cc3ccc(O)c(OC)c3CN1CC2 | – | – | – | – | inactive | inactive | inactive | inactive | –
5 | COc1cc2c(cc1O)C[C@@H]1NCCc3cc(O)c(OC)c-2c31 | – | – | – | – | inactive | inactive | inactive | inactive | –
6 | CC1=CCC[C@@H]2[C@@](C)(CCC3=CC(=O)O[C@@H]3O)[C@H](C)CC[C@@]12C | > 30 | > 30 | 23.6 | 26.9 | – | – | – | – | –
